Reference: publication PMC11419141 (bioRxiv, 2024)
“Also recorded” adds a separate entry of the source.

Experiments:
[1] = Total antioxidant capacity; conditions: CUPRAC, Trolox equivalent, at any one concentration tested, n=2
Outline: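 Test compounds from DMSO stocks were dispensed acoustically as a 7-concentration series in 384-well plates. Freshly prepared Cu(II)-neocuproine reagent was added, mixed at 650 rpm for 2 min, then incubated sealed at 25 °C. A450 of the Cu(I)-neocuproine chelate was read at 1.5 h and 3 h. A Trolox standard curve was run on every plate, with values expressed as Trolox equivalents (mM). Fold over Trolox was taken as the ratio of linear-regression coefficients; n=2.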

TZM-bl cells = test: Cytotoxicity to cells in the anti-HIV assay; format: cell-based; conditions: toxic to cells in anti-HIV assay
HepG2 cell line = test: Compound cytotoxicity in ARE assay in HepG2 cell line; format: cell-based
[2] = test system: Nrf2-ARE signaling pathway in HepG2-ARE-Luc cells; test: ARE-Luciferase reporter assay for Nrf2 activation in HepG2 cell line; format: cell-based; conditions: Figure 5B at 10 μM
Outline: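 HepG2 cells stably carrying an ARE-driven firefly luciferase reporter, seeded at 10,000 cells/well in complete medium (384-well). Test compounds given as a 7-concentration series for 18 h at 37 °C, 5% CO2. Controls were TBHQ and sulforaphane (positive) and DMSO vehicle. Luminescence was read after Steady-Glo for 30 min. Fold induction was taken as treated/vehicle ×100, with vehicle set at 100%; n=2.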

CCR5-dependent BaL virus = test: Anti-HIV TZM-bl assay, BaL virus; format: cell-based, HIV-1; conditions: concentration not stated (any one concentration, Figure 6)
Outline: (§1)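 TZM-bl cells (HeLa-derived; CD4, CCR5 and CXCR4; Tat-driven luciferase) kept in DMEM with 10% heat-inactivated FBS and gentamicin. Cells seeded at 5000/well onto test compound, then given virus with 8 μg/ml DEAE-dextran. Inoculum was 150,000 RLU equivalents for NL4-3 and 20,000 for BaL.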

[3] = test system: Staphylococcus aureus subsp. aureus Rosenbach, ATCC 29213; test: Antibacterial growth assay, S. aureus; format: cell-based; conditions: for Antibacterial activity against S. aureus: in higher doses (100 μM); for Inhibition of growth of S. aureus: at a concentration of 11.1 μM
Outline: (§2)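 A single colony was grown overnight in cation-adjusted Mueller Hinton broth at 37 °C, 250 rpm, then diluted 100-fold. Cultures were grown for 24 h at 37 °C with test compound as a 7-concentration series. A600 was read, followed by a BacTiter-Glo ATP luminescence read. % growth inhibition was normalized to vancomycin/amikacin positive controls and DMSO negative control.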

[4] = test system: CXCR4-dependent NL4-3 virus; test: Anti-HIV TZM-bl assay, NL4-3 virus; format: cell-based, HIV-1; conditions: concentration not stated (any one concentration, Figure 6)
Outline: as §1

Mycobacterium smegmatis = test: Antibacterial growth assay, M. smegmatis; format: cell-based; conditions: at a high concentration of 300 μM
Outline: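 Mycobacterium smegmatis grown in Middlebrook 7H9 with OADC at 37 °C, 250 rpm, with test compound as a 7-concentration series. A600 read at 24 h and 48 h, then an ATP luminescence read with BacTiter-Glo. % growth inhibition normalized to vancomycin/amikacin positive controls and DMSO negative control.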

[5] = test system: Klebsiella pneumoniae subsp. pneumoniae, ATCC 27736; test: Antibacterial growth assay, K. pneumoniae; format: cell-based; conditions: at a concentration of 300 μM
Outline: as §2

COc1cc(/C=C/C(=O)O)ccc1O [Ferulic acid]
Total antioxidant capacity (TAC) relative to Trolox [1]: on the same range as Trolox

O=c1c(O[C@@H]2O[C@H](CO)[C@@H](O)[C@H](O)[C@H]2O)c(-c2ccc(O)cc2)oc2cc(O)cc(O)c12 [Kaempferol 3-glucoside, Kaempferol 3-glucoside (astragalin)]
Total antioxidant capacity (TAC) relative to Trolox [1]: on the same range as Trolox

OC[C@H]1O[C@@H](Oc2cc3c(O)cc(O)cc3[o+]c2-c2ccc(O)c(O)c2)[C@H](O)[C@@H](O)[C@H]1O [Cyanidin 3-O-galactoside]
Total antioxidant capacity (TAC) relative to Trolox [1]: greater than 5 fold

O=c1c(O)c(-c2cc(O)c(O)c(O)c2)oc2cc(O)cc(O)c12 [Myricetin]
Cytotoxicity concentration (TZM-bl cells): higher than 100 μM
Total antioxidant capacity (TAC) relative to Trolox [1]: greater than 5 fold

C[C@H]1O[C@H](OC[C@H]2O[C@@H](Oc3c(-c4ccc(O)cc4)oc4cc(O)cc(O)c4c3=O)[C@H](O)[C@@H](O)[C@@H]2O)[C@@H](O)[C@@H](O)[C@@H]1O [Kaempferol 3-O-rutinoside]
Total antioxidant capacity (TAC) relative to Trolox [1]: on the same range as Trolox

O=c1c(O)c(-c2ccc(O)c(O)c2)oc2cc(O)cc(O)c12 [Quercetin]
Cytotoxicity to the cells in ARE assay (HepG2 cell line): non-cytotoxic to the cells
ARE activation [2]: activated ARE activity
Inhibition of HIV strain BaL (CCR5-dependent BaL virus): didn’t significantly inhibit
Antibacterial activity against S. aureus [3]: showed antibacterial activity
Inhibition of HIV strain NL4-3 [4]: more than 65%
Cytotoxicity concentration (TZM-bl cells): 26.41 ± 3.91 µM
Total antioxidant capacity (TAC) relative to Trolox [1]: greater than 5 fold

C[C@@H]1O[C@@H](OC[C@H]2O[C@@H](Oc3cc4c(O)cc(O)cc4[o+]c3-c3cc(O)c(O)c(O)c3)[C@H](O)[C@@H](O)[C@@H]2O)[C@H](O)[C@H](O)[C@H]1O [Delphinidin 3-O-rutinoside]
Inhibition of growth of S. aureus [3]: more than 50%
Total antioxidant capacity (TAC) relative to Trolox [1]: greater than 5 fold

C[C@@H]1O[C@@H](OC[C@H]2O[C@@H](Oc3cc4c(O)cc(O)cc4[o+]c3-c3ccc(O)c(O)c3)[C@H](O)[C@@H](O)[C@@H]2O)[C@H](O)[C@H](O)[C@H]1O [Cyanidin 3-O-rutinoside]
Inhibition of M. smegmatis (Mycobacterium smegmatis): more than 50%
Inhibition of growth of S. aureus [3]: more than 50%
Total antioxidant capacity (TAC) relative to Trolox [1]: greater than 5 fold

OC[C@H]1O[C@@H](Oc2cc3c(O[C@@H]4O[C@H](CO)[C@@H](O)[C@H](O)[C@H]4O)cc(O)cc3[o+]c2-c2ccc(O)c(O)c2)[C@H](O)[C@@H](O)[C@@H]1O [Cyanidin 3,5-O-diglucoside]
Total antioxidant capacity (TAC) relative to Trolox [1]: greater than 5 fold

O=C1C[C@@H](c2ccc(O)cc2)Oc2cc(O)cc(O)c21 [Naringenin]
Cytotoxicity to the cells in ARE assay (HepG2 cell line): non-cytotoxic to cells
ARE activation [2]: activated ARE activity
Total antioxidant capacity (TAC) relative to Trolox [1]: on the same range as Trolox

COc1cc(-c2oc3cc(O)cc(O)c3c(=O)c2O[C@@H]2O[C@H](CO)[C@@H](O)[C@H](O)[C@H]2O)ccc1O [Isorhamnetin 3-O-glucoside]
Cytotoxicity to the cells in ARE assay (HepG2 cell line): non-cytotoxic to the cells
ARE activation [2]: activated ARE activity
Total antioxidant capacity (TAC) relative to Trolox [1]: on the same range as Trolox

COc1cc(-c2oc3cc(O)cc(O)c3c(=O)c2O)ccc1O [Isorhamnetin]
Cytotoxicity concentration (TZM-bl cells): 3.042 ± 0.27 µM
Total antioxidant capacity (TAC) relative to Trolox [1]: greater than 5 fold

O=c1c(O[C@@H]2O[C@H](CO)[C@H](O)[C@H](O)[C@H]2O)c(-c2ccc(O)c(O)c2)oc2cc(O)cc(O)c12 [Hyperoside (Quercetin 3-galactoside), Hyperoside (quercetin 3-galactoside)]
Total antioxidant capacity (TAC) relative to Trolox [1]: greater than 5 fold

O=C(O)c1cc(O)c(O)c(O)c1 [Gallic acid]
Cytotoxicity concentration (TZM-bl cells): 80.42 ± 0.57 µM
Total antioxidant capacity (TAC) relative to Trolox [1]: greater than 5 fold

O=c1cc(-c2ccc(O)c(O)c2)oc2cc(O)cc(O)c12 [Luteolin]
ARE activation [2]: activated ARE activity
Inhibition of HIV strain BaL (CCR5-dependent BaL virus): more than 90%
Inhibition of HIV strain NL4-3 [4]: more than 90%
Cytotoxicity concentration (TZM-bl cells): 4.28 ± 0.45 µM

OC[C@H]1O[C@@H](Oc2cc3c(O)cc(O)cc3[o+]c2-c2ccc(O)cc2)[C@H](O)[C@@H](O)[C@@H]1O [Pelargonidin 3-O-glucoside]
Inhibition of growth of K. pneumoniae [5]: more than 50%
Antibacterial activity against S. aureus [3]: showed antibacterial activity

O=C(/C=C/c1ccc(O)c(O)c1)O[C@@H]1C[C@@](O)(C(=O)O)C[C@@H](O)[C@@H]1O [Neochlorogenic acid (3-caffeoylquinic acid)]
Total antioxidant capacity (TAC) relative to Trolox [1]: greater than 5 fold

O=c1c(O[C@@H]2O[C@H](CO)[C@@H](O)[C@H](O)[C@H]2O)c(-c2ccc(O)c(O)c2)oc2cc(O)cc(O)c12 [Quercetin-3-β-D-glucoside (hirsutrin), Quercetin-3-β-D-glucoside]
Total antioxidant capacity (TAC) relative to Trolox [1]: greater than 5 fold

OC[C@H]1O[C@@H](Oc2cc3c(O)cc(O)cc3[o+]c2-c2ccc(O)c(O)c2)[C@H](O)[C@@H](O)[C@@H]1O [Cyanidin 3-O-glucoside]
Inhibition of growth of S. aureus [3]: more than 50%
Total antioxidant capacity (TAC) relative to Trolox [1]: greater than 5 fold

O=C(O)C=Cc1ccc(O)cc1 [p-Coumaric acid]
Total antioxidant capacity (TAC) relative to Trolox [1]: on the same range as Trolox

OC[C@H]1O[C@@H](Oc2cc3c(O)cc(O)cc3[o+]c2-c2ccc(O)c(O)c2)[C@H](O[C@@H]2OC[C@@H](O)[C@H](O)[C@H]2O)[C@@H](O)[C@@H]1O [Cyanidin 3-O-sambubioside]
Inhibition of M. smegmatis (Mycobacterium smegmatis): more than 50%
Antibacterial activity against S. aureus [3]: showed antibacterial activity
Total antioxidant capacity (TAC) relative to Trolox [1]: greater than 5 fold

O=c1c(O)c(-c2ccc(O)cc2)oc2cc(O)cc(O)c12 [Kaempferol]
Cytotoxicity to the cells in ARE assay (HepG2 cell line): non-cytotoxic to the cells
ARE activation [2]: activated ARE activity; also recorded: highest level of ARE activation
Inhibition of HIV strain BaL (CCR5-dependent BaL virus): didn’t significantly inhibit
Inhibition of HIV strain NL4-3 [4]: more than 65%
Cytotoxicity concentration (TZM-bl cells): 11.00 ± 0.62 µM

OC[C@H]1O[C@@H](O[C@H]2[C@H](Oc3cc4c(O)cc(O)cc4[o+]c3-c3ccc(O)c(O)c3)O[C@H](CO)[C@@H](O)[C@@H]2O)[C@H](O)[C@@H](O)[C@@H]1O [Cyanidin 3-O-sophoroside]
Inhibition of growth of K. pneumoniae [5]: more than 50%
Antibacterial activity against S. aureus [3]: showed antibacterial activity
Total antioxidant capacity (TAC) relative to Trolox [1]: greater than 5 fold

COc1cc(-c2[o+]c3cc(O)cc(O)c3cc2O[C@@H]2O[C@H](CO)[C@@H](O)[C@H](O)[C@H]2O)ccc1O [Peonidin 3-O-glucoside]
Inhibition of growth of K. pneumoniae [5]: more than 50%
Antibacterial activity against S. aureus [3]: showed antibacterial activity

Oc1cc(O)c2c(c1)O[C@H](c1ccc(O)c(O)c1)[C@H](O)C2 [(-)-Epicatechin]
inhibition at 300 µM ([3]; Staphylococcus aureus, ATCC29213, read-out: Inhibition against S. aureus): > 50%
